Blank lines part the entries; values can stand above or below the compound they belong to.
Key:
[1] = target: Protein kinase C gamma type (Homo sapiens) (UniProt P05129); test: Inhibition of human recombinant PKCg at 500 nM in presence of ATP by radiometric assay relative to control
[2] = target: RAC-beta serine/threonine-protein kinase (Homo sapiens) (UniProt P31751); test: Inhibition of human recombinant AKT2 at 500 nM in presence of ATP by radiometric assay relative to control
Outline: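 Panel of 327 recombinant human kinases in radiometric activity assays, each screened in duplicate at a single inhibitor concentration; percent activity remaining relative to vehicle control, percent inhibition taken as 100 minus activity remaining.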

[3] = target: Serine/threonine-protein kinase 35 (Homo sapiens) (UniProt Q8TDR2); test: Inhibition of human recombinant CLIK1 at 500 nM in presence of ATP by radiometric assay relative to control
[4] = target: Serine/threonine-protein kinase Nek4 (Homo sapiens) (UniProt P51957); test: Inhibition of human recombinant NEK4 at 500 nM in presence of ATP by radiometric assay relative to control
Chain of Serine/threonine-protein kinase Nek4 (Homo sapiens) (P51957 whole entry, looked up): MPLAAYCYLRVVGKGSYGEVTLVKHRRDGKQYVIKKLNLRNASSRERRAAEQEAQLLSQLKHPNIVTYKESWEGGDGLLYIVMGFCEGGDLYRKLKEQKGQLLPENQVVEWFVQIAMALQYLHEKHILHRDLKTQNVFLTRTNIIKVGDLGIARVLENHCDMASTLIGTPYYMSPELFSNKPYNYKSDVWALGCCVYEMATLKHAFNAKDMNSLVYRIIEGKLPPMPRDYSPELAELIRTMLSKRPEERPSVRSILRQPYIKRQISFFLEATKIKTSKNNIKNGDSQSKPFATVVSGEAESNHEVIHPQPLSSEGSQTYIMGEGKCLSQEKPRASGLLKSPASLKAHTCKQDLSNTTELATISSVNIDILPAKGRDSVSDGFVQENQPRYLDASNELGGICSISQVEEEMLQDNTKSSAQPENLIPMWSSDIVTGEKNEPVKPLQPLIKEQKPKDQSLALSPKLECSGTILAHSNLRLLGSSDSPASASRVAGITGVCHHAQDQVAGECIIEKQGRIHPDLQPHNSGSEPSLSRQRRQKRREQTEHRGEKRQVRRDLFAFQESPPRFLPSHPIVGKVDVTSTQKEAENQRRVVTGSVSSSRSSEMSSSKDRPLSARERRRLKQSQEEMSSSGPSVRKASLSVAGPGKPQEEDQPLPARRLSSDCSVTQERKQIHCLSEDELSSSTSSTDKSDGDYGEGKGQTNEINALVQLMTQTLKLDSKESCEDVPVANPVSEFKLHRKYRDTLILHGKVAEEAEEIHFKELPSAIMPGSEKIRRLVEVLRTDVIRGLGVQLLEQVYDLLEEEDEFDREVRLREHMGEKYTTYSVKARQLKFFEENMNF

[5] = target: Serine/threonine-protein kinase 25 (Homo sapiens) (UniProt O00506); test: Inhibition of human recombinant YSK1 at 15 nM related to control ULK1
[6] = target: Tyrosine-protein kinase BTK (Homo sapiens) (UniProt Q06187); test: Inhibition of human recombinant BTK at 15 nM related to control ULK1
Chain of Tyrosine-protein kinase BTK (Homo sapiens) (Q06187 whole entry): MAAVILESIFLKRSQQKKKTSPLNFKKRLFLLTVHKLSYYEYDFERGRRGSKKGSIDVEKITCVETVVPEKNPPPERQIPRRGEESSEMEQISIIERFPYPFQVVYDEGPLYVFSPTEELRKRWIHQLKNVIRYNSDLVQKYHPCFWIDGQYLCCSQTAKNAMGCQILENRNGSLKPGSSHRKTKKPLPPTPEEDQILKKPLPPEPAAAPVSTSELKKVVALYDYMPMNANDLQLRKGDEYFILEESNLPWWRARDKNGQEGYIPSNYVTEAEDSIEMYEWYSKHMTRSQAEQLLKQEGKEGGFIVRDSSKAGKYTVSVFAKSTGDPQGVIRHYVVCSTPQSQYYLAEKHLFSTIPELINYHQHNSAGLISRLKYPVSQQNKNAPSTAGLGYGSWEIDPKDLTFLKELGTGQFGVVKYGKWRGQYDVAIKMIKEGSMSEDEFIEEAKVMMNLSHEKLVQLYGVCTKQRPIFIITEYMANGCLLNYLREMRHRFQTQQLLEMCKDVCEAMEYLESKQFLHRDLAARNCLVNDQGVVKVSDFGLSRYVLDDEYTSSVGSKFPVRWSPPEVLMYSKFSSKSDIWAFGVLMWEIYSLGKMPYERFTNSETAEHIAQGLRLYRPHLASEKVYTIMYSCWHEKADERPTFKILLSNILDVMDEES

[7] = target: T1, Receptor-interacting serine/threonine-protein kinase 1 (Homo sapiens) (UniProt Q13546); test: Inhibition of human recombinant RIPK1 at 15 nM in presence of ATP by radiometric assay relative to control
T1 sequence (whole entry): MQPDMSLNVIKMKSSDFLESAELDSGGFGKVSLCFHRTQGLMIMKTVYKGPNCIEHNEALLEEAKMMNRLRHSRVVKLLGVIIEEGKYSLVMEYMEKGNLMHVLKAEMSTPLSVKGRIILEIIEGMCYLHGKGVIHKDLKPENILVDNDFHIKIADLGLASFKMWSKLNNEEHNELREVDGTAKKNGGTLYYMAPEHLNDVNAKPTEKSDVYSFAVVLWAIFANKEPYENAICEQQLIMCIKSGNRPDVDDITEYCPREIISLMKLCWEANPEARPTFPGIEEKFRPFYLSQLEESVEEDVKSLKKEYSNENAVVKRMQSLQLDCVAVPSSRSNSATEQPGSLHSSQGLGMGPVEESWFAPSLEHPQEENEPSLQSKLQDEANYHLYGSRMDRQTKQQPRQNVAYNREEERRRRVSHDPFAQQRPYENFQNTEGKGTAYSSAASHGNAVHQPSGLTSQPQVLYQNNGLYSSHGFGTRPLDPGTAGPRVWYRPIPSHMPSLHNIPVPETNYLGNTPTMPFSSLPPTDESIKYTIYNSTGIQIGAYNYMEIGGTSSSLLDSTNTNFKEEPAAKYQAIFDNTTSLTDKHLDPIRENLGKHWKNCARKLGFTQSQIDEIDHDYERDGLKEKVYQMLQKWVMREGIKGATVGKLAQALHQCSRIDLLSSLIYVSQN

[8] = target: Protein kinase C theta type (Homo sapiens) (UniProt Q04759); test: Inhibition of human recombinant PKCt at 15 nM related to control ULK1
[9] = target: Proto-oncogene tyrosine-protein kinase Src (Homo sapiens) (UniProt P12931); test: Inhibition of human recombinant SRC at 40 nM in presence of ATP by radiometric assay relative to control
Chain of Proto-oncogene tyrosine-protein kinase Src (Homo sapiens) (P12931 2-536 limits assumed): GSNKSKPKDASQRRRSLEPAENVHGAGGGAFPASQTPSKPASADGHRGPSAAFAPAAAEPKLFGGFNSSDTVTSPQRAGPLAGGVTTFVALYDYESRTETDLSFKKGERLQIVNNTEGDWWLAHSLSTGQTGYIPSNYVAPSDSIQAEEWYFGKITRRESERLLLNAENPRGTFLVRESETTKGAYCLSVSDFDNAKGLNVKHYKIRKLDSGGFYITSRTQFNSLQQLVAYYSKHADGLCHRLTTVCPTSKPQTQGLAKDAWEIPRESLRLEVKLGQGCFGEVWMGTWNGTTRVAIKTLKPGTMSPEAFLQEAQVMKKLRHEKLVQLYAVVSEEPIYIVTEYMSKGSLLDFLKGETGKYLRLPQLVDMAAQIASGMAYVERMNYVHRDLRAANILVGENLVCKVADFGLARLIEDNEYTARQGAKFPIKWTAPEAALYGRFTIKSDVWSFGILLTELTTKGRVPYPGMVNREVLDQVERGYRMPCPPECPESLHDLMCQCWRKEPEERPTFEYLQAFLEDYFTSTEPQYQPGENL

[10] = target: Serine/threonine-protein kinase MARK2 (Homo sapiens) (UniProt Q7KZI7); test: Inhibition of human recombinant MARK2 at 40 nM in presence of ATP by radiometric assay relative to control
Chain of Serine/threonine-protein kinase MARK2 (Homo sapiens) (Q7KZI7 whole entry): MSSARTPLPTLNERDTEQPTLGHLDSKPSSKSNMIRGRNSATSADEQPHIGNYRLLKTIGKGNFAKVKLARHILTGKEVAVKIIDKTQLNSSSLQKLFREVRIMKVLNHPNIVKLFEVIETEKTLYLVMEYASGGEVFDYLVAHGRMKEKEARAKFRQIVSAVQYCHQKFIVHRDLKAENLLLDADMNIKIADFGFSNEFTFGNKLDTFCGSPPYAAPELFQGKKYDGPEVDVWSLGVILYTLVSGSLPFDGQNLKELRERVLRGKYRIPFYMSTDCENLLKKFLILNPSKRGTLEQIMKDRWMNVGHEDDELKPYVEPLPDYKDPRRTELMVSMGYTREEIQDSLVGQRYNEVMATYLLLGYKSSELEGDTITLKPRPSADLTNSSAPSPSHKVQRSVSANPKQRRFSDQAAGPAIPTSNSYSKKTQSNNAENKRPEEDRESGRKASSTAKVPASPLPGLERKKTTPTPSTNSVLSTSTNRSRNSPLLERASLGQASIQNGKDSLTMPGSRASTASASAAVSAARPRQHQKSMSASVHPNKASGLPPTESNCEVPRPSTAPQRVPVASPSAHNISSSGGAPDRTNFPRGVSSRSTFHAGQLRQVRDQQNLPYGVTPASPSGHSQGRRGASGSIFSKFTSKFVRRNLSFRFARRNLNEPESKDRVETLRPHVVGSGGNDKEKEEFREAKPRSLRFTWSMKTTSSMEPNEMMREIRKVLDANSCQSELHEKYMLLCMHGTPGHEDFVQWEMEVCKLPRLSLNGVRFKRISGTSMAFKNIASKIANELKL

[11] = target: Wee1-like protein kinase 2 (Homo sapiens) (UniProt P0C1S8); test: Inhibition of human recombinant Wee1B at 40 nM in presence of ATP by radiometric assay relative to control
Chain of Wee1-like protein kinase 2 (Homo sapiens) (P0C1S8 whole entry, looked up, canonical isoform): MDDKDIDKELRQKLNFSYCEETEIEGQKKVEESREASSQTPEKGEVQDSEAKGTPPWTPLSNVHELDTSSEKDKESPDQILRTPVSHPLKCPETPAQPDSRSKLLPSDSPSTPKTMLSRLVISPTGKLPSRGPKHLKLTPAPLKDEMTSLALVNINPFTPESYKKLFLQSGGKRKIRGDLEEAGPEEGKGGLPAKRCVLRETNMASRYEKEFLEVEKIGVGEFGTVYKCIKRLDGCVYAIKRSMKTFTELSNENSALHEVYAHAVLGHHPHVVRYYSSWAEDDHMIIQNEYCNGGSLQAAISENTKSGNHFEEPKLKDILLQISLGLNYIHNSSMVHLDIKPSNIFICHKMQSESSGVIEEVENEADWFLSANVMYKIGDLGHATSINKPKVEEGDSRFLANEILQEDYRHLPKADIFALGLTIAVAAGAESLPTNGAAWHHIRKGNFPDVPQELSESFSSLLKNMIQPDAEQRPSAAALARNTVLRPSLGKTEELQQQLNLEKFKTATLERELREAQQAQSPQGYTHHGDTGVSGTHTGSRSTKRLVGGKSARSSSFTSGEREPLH

[12] = target: Casein kinase I isoform gamma-1 (Homo sapiens) (UniProt Q9HCP0); test: Inhibition of human recombinant CK1g1 at 40 nM in presence of ATP by radiometric assay relative to control
Chain of Casein kinase I isoform gamma-1 (Homo sapiens) (Q9HCP0 whole entry, looked up, canonical isoform): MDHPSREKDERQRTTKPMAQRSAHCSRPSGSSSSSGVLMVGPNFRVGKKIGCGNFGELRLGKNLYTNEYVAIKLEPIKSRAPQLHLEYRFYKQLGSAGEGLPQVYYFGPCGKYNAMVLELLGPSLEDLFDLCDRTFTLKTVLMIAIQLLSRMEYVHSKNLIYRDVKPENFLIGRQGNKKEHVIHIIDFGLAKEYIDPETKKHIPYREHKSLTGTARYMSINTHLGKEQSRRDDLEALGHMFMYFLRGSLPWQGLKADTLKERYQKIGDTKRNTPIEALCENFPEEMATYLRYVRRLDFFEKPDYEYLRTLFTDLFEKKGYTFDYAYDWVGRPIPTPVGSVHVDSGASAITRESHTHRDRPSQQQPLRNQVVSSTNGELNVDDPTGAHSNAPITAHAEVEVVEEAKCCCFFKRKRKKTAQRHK

[13] = target: T2, Inhibitor of nuclear factor kappa-B kinase subunit alpha (Homo sapiens) (UniProt O15111); test: Inhibition of human recombinant IKKa at 40 nM in presence of ATP by radiometric assay relative to control
T2 sequence (whole entry): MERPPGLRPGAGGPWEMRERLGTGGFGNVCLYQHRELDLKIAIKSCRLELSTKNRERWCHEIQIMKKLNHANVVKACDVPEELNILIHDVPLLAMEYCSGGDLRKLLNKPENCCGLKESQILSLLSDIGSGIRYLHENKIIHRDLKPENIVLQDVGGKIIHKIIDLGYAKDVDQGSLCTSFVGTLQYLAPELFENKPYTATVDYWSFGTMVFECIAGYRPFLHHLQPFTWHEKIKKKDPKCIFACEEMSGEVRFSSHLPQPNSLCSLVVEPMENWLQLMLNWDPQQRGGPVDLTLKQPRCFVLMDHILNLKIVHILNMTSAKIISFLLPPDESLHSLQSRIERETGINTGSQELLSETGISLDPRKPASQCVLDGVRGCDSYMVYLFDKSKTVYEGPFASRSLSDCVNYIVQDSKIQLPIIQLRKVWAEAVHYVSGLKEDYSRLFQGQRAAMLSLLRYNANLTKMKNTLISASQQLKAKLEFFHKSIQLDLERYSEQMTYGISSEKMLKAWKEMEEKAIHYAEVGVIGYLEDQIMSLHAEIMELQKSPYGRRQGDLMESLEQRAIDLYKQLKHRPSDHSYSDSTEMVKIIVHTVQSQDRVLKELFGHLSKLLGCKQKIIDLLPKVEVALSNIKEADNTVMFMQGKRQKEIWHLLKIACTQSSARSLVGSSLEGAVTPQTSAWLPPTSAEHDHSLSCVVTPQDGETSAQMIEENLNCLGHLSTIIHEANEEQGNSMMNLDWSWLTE

Chain of RAC-beta serine/threonine-protein kinase (Homo sapiens) (P31751 whole entry): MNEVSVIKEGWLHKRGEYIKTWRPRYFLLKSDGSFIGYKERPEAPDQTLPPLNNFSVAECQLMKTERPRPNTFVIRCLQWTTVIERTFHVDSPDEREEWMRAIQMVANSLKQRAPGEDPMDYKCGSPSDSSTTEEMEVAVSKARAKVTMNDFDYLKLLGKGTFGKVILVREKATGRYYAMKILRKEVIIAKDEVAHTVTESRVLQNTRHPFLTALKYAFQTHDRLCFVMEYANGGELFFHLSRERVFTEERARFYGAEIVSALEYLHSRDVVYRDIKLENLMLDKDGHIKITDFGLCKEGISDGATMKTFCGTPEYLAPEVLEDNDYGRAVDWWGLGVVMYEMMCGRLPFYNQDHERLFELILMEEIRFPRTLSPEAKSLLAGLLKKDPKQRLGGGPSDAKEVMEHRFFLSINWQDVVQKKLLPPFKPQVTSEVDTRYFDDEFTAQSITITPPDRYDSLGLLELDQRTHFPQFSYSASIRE

inhibition [1]: 9% | inhibition [2]: 7% | inhibition [3]: 3% | inhibition [4]: 23%
Compound: CNC(=O)c1ccccc1Oc1nc(Nc2cc(OC)c(OC)c(OC)c2)ncc1Br

fold change (FC) [5]: 0 | fold change (FC) [6]: 0 | inhibition [7]: 1% | fold change (FC) [8]: 0
Compound: CC(C)[C@H](NC(=O)c1cc(-c2cnn3cc(-c4ccc(OCCN5CCCCC5)cc4)cnc23)cs1)C(F)(F)F

inhibition [9]: 2% | inhibition [10]: 12% | inhibition [11]: 0% | inhibition [12]: 0% | inhibition [13]: 0%
Compound: O=C(N[C@@H](C1CC1)C(F)(F)F)c1cc(-c2cnn3cc(-c4ccc(F)cc4)cnc23)cs1

— ChEMBL document CHEMBL5653631, “A Potent and Selective ULK1 Inhibitor Suppresses Autophagy and Sensitizes Cancer Cells to Nutrient Stress” (iScience, 2018)
